Reference: ChEMBL document CHEMBL1143898, “Synthesis and study of antiviral and anti-radical properties of aminophenol derivatives” (Bioorg Med Chem Lett, 2008)
Activity calls are given as the source filed them.

How the values were obtained:
[1] = Cytotoxicity against human rhabdomyosarcoma cells assessed as maximum non-toxic concentrations after 72 hrs; format: functional
Method in brief: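 Non-infected RD cell cultures exposed to compound for 72 h; maximum non-toxic concentration determined.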

[2] = system: Human alphaherpesvirus 1; assay: Antiviral activity against HSV1-induced cytopathic effect in human rhabdomyosarcoma cells assessed as suppression of viral replication; format: functional, organism-based
Method in brief: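 HSV-1 infected human rhabdomyosarcoma (RD) cell culture; cytopathic effect based method. Compound predissolved in 10% ethanol, then twofold dilutions made in maintenance medium 199. Criterion: reduction of virus titer relative to untreated infected control; concentrations suppressing virus replication by 50% and 90% calculated (EC50, EC90).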

[3] = system: Peritoneal macrophage cell; assay: Inhibition of zymosan-stimulated ROS production in rat peritoneal macrophages; format: functional, cell-based
Method in brief: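 ROS generation measured by luminol-dependent chemiluminescence with and without compound; EC50 and EC90 taken as concentrations lowering luminescence intensity by 50% and 90%.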

COc1c(NC(C)=O)cc(C(C)(C)C)cc1C(C)(C)C gave an Activity [1] of 1444 µM, an EC50 [2] of 798 µM and an EC90 [2] of 1960 µM.
With COc1c(Nc2ccccc2)cc(C(C)(C)C)cc1C(C)(C)C the Activity [1] was 722 µM, the Activity [3] was “inactive” and the EC50 [2] was 255 µM. It also gave an EC90 [2] of 624 µM.
CC(C)(C)c1cc(Nc2ccccc2)c(O)c(C(C)(C)C)c1 showed an Activity [1] of 336.7 µM, an EC50 [3] of 9.8 µM and an EC50 [2] of 23 µM. For the same compound, the EC90 [2] was 169 µM.
CC(C)(C)c1cc(N)c(O)c(C(C)(C)C)c1 showed an Activity [1] of 113.2 µM, an EC50 [3] of 0.06 µM and an EC50 [2] of 87.3 µM. The EC90 [2] was 288 µM.
With CCCC(=O)Nc1cc(C(C)(C)C)cc(C(C)(C)C)c1O the Activity [1] was 686.2 µM, the Activity [3] was “inactive” and the EC50 [2] was 8.6 µM. It also gave an EC90 [2] of 14.1 µM.
For CC(=O)Nc1cc(C(C)(C)C)cc(C(C)(C)C)c1O, the Activity [1] was 379.7 µM, the Activity [3] was “inactive” and the EC50 [2] was 8.5 µM. The EC90 [2] was 14.8 µM.
For CCC(=O)Nc1cc(C(C)(C)C)cc(C(C)(C)C)c1O, the Activity [1] was 720.9 µM, the Activity [3] was “inactive” and the EC50 [2] was 38.2 µM. The EC90 [2] was 64.5 µM.
